# Tested on: MS2 coat protein
# Assay: apparent Kd, MS2 coat protein; higher = weaker binding; RNA-MaP array; tryptophan 2.4 mM where present
# Outline: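 On Illumina sequencing-chip clusters, designs were transcribed by stalled E. coli RNA polymerase and titrated with SNAP-549-labelled MS2 coat protein (0.7 or 1.5 nM, doubling to 3 µM), without and then with constant ligand, in 100 mM Tris-HCl pH 7.5, 80 mM KCl, 4 mM MgCl2, BSA, DTT, yeast tRNA and Tween-20. Apparent Kd is the median of filtered per-cluster curve fits to green signal normalised to red-channel RNA signal and control-cluster median Fmax.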
# [1] = designed as: ON switch for tryptophan, no ligand
# [2] = ligand present: tryptophan, designed as: ON switch for tryptophan
# [3] = designed as: OFF switch for tryptophan, no ligand
# [4] = ligand present: tryptophan, designed as: OFF switch for tryptophan
Sequence,apparent Kd [1] [nM],apparent Kd [2] [nM],apparent Kd [3] [nM],apparent Kd [4] [nM]
GGUUACUCUACGGCCGCCACUGUAAUGUAAAGAUACCUGUACAUGACAUGAGGAUCACCCAUGUACAGGACCGGGUAGUGUAACC,237,48.1,–,–
ACCUGCGUUUGAUAAAAUCAGACGCAGGUUCGAGGACCGGUACGGCCGCCACUCGGACAUGAGGAUCACCCAUGUUUGACAUGGG,–,–,109,256
GGUACAUGAGGAUCACCCAUGUAUUAGUGCCGAGGACCGGUACGGCCGCCACUCGCUUCACAUGAGGAUCACCCAUGUGUCACUG,29.8,39.8,–,–
GGCAAGCGAGACAUGAGGAUCACCCAUGUUCGAGGACCGGUACGGCCGCCACUCGGUGGACUCAUGGUAAAGCCGGUGAGCCAAA,34.6,74.3,–,–
AAUGUAUGGCACAUGAGGAUCACCCAUGUGCGAGGACCGGUACGGCCGCCACUCGGUCGGUGGUUAAUGAAGCUAUACAUUAAUG,–,–,40,57.7
GGAUUAGAGGCGGCCGCCACUGGAACAUGAGGAUCACCCAUGUAGUGCAUGUAAUUAACCUCGAUCAGGACCGGGCCGAUAGUCA,–,–,59.9,103
ACAGGUACGCCUAUUAAAAUAAAACACCUACGAGGACCGGUACGGCCGCCACUCGGGUGACAUGAGGAUCACCCAUGUGGCUAAA,394,155,–,–
AUGCAUAGCACGGCCGCCACUCAAAUUAAACAUGAGGAUCACCCAUGUAACAUGGAUAAAAUAAAGAGGACCGGGUGAAAUGCAA,28.3,18.9,–,–
GGUUACUCUACGGCCGCCACUGAUUAAUUAUAAUCCUGUACAUAAACAUGAGGAUCACCCAUGUACAGGACCGGGUAGUGUAACC,34.7,29.1,–,–
CUGUACAUCUCGGCCGCCACUGCAACAUGUACACAUGGACAUGUACAUGAGGAUCACCCAUGUGGCAGGACCGGGAGGUGUGCAG,192,26.5,–,–
CACGAAAGAUCGGCCGCCACUCAUGUAGCUUACAUGAGGAUCACCCAUGUAUUUUCUUUCUUUUAGAGGACCGGGAUCGAGCGUG,37.4,19.2,–,–
AACAUGAGCACGGCCGCCACUCCAUGAACAUGAGGAUCACCCAUACACAUGAGGAUCACCCAUGUGAGGACCGGGUGUCCAUGUG,–,–,13.3,56.6
CGAUAUAAGACGGCCGCCACUAUUAUGUAACAAAAUAAACAUGAGGAUCACCCAUGUACAUGGGAUAGGACCGGGUCCAAUAACG,112,58.2,–,–

# From the EternaBench riboswitch data
